Results reported in ChEMBL document CHEMBL1828552, “Synthesis and studies of novel 2-(4-cyano-3-trifluoromethylphenyl amino)-4-(quinoline-4-yloxy)-6-(piperazinyl/piperidinyl)-s-triazines as potential antimicrobial, antimycobacterial and anticancer agents” (2011).
In brackets after ≈: the same amount, converted by molar mass.

Key:
[1] = test system: Shigella flexneri; assay: Antibacterial activity against 10^5 CFU/mL Shigella flexneri MTCC 1457 after 24 hrs by disc diffusion technique; type: functional
Summary of the method: (§1)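 Disc diffusion on Mueller–Hinton agar poured 5 mm deep. The surface was swabbed with a 10⁵ CFU/mL […] suspension. Filter-paper discs 6.25 mm in diameter were soaked in compound in DMSO and placed on the agar. Plates were incubated 24 h at 37 ± 1 °C, and the inhibition zone was measured in mm. A DMSO disc served as blank.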

[2] = test system: Aspergillus clavatus; assay: Antifungal activity against 10^5 CFU/mL Aspergillus clavatus MTCC 1323 after 48 hrs by disc diffusion technique; type: functional
[3] = test system: Shigella flexneri; assay: Antibacterial activity against 10^5 CFU/mL Shigella flexneri MTCC 1457 after 24 hrs by agar streak dilution method; type: functional; conditions: MTCC 1457, 24 h
Summary of the method: (§2)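 Agar streak dilution. Stock 100 µg/mL in DMSO; graded amounts were mixed into molten nutrient agar and poured at 4–5 mm depth. Plates carried serial dilutions over […]. About 10⁵ CFU/mL of each bacterium was applied, and plates were incubated at 37 ± 1 °C for 24 h. MIC was read from the dilution series.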

[4] = test system: Staphylococcus aureus; assay: Antibacterial activity against 10^5 CFU/mL Staphylococcus aureus MTCC 96 after 24 hrs by agar streak dilution method; type: functional; conditions: MTCC 96, 24 h; summary of the method: as §2
[5] = test system: Pseudomonas aeruginosa; assay: Antibacterial activity against 10^5 CFU/mL Pseudomonas aeruginosa MTCC 741 after 24 hrs by disc diffusion technique; type: functional; summary of the method: as §1
[6] = test system: Klebsiella pneumoniae; assay: Antibacterial activity against 10^5 CFU/mL Klebsiella pneumoniae MTCC 109 after 24 hrs by disc diffusion technique; type: functional; summary of the method: as §1
[7] = test system: Escherichia coli; assay: Antibacterial activity against 10^5 CFU/mL Escherichia coli MTCC 739 after 24 hrs by disc diffusion technique; type: functional; summary of the method: as §1
[8] = test system: Bacillus cereus; assay: Antibacterial activity against 10^5 CFU/mL Bacillus cereus MTCC 619 after 24 hrs by agar streak dilution method; type: functional; conditions: MTCC 619, 24 h; summary of the method: as §2
[9] = test system: Pseudomonas aeruginosa; assay: Antibacterial activity against 10^5 CFU/mL Pseudomonas aeruginosa MTCC 741 after 24 hrs by agar streak dilution method; type: functional; conditions: MTCC 741, 24 h; summary of the method: as §2
[10] = test system: DU-145; assay: Cytotoxicity against […] human DU145 cells after 48 hrs by SRB assay; type: functional; conditions: DU-145, 48 h
Summary of the method: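 SRB assay in DU-145 cells grown in RPMI 1640 with 10% FBS and 2 mM L-glutamine. Cells were plated and held 24 h before addition of four 10-fold concentrations. After 48 h, cells were TCA-fixed, stained with 0.4% SRB and read at 540 nm. GI50, TGI and LC50 were derived against time-zero and control wells; each value is the mean of three experiments.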

[11] = test system: Proteus vulgaris; assay: Antibacterial activity against 10^5 CFU/mL Proteus vulgaris MTCC 1771 after 24 hrs by disc diffusion technique; type: functional; summary of the method: as §1
[12] = test system: Aspergillus fumigatus; assay: Antifungal activity against 10^5 CFU/mL Aspergillus fumigatus MTCC 343 after 48 hrs by agar streak dilution method; type: functional; conditions: MTCC 343, 48 h
Summary of the method: (§3)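 Agar streak dilution for fungi. Stock 100 µg/mL in DMSO; graded amounts were mixed into molten Sabouraud dextrose agar and poured at 4–5 mm depth. Serial dilutions ran over […]. About 10⁵ CFU/mL inoculum was applied, with incubation at 37 ± 1 °C for 48 h. MIC was read from the dilution series.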

[13] = test system: Aspergillus niger; assay: Antifungal activity against 10^5 CFU/mL Aspergillus niger MTCC 282 after 48 hrs by agar streak dilution method; type: functional; conditions: MTCC 282, 48 h; summary of the method: as §3
[14] = test system: Candida albicans; assay: Antifungal activity against 10^5 CFU/mL Candida albicans MTCC 183 after 48 hrs by agar streak dilution method; type: functional; conditions: MTCC 183, 48 h; summary of the method: as §3
[15] = test system: Klebsiella pneumoniae; assay: Antibacterial activity against 10^5 CFU/mL Klebsiella pneumoniae MTCC 109 after 24 hrs by agar streak dilution method; type: functional; conditions: MTCC 109, 24 h; summary of the method: as §2
[16] = test system: Candida albicans; assay: Antifungal activity against 10^5 CFU/mL Candida albicans MTCC 183 after 48 hrs by disc diffusion technique; type: functional
[17] = test system: Aspergillus clavatus; assay: Antifungal activity against 10^5 CFU/mL Aspergillus clavatus MTCC 1323 after 48 hrs by agar streak dilution method; type: functional; conditions: MTCC 1323, 48 h; summary of the method: as §3
[18] = test system: Escherichia coli; assay: Antibacterial activity against 10^5 CFU/mL Escherichia coli MTCC 739 after 24 hrs by agar streak dilution method; type: functional; conditions: MTCC 739, 24 h; summary of the method: as §2
[19] = test system: Bacillus cereus; assay: Antibacterial activity against 10^5 CFU/mL Bacillus cereus MTCC 619 after 24 hrs by disc diffusion technique; type: functional; summary of the method: as §1
[20] = test system: Staphylococcus aureus; assay: Antibacterial activity against 10^5 CFU/mL Staphylococcus aureus MTCC 96 after 24 hrs by disc diffusion technique; type: functional; summary of the method: as §1
[21] = test system: Aspergillus niger; assay: Antifungal activity against 10^5 CFU/mL Aspergillus niger MTCC 282 after 48 hrs by disc diffusion technique; type: functional
[22] = test system: Salmonella typhi; assay: Antibacterial activity against 10^5 CFU/mL Salmonella typhi MTCC 733 after 24 hrs by disc diffusion technique; type: functional, Salmonella enterica subsp. enterica serovar Typhi
Summary of the method: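 Disc diffusion. Mueller-Hinton agar autoclaved 120 °C 30 min, poured 5 mm deep. Surface swabbed with 10⁵ CFU/mL suspension […]. 6.25 mm filter-paper discs soaked in compound in DMSO; DMSO-only disc as blank. Incubated 37 ± 1 °C, 24 h for bacteria or 48 h for fungi. Ciprofloxacin and ketoconazole discs as reference drugs. Inhibition zone measured in mm.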

[23] = test system: Proteus vulgaris; assay: Antibacterial activity against 10^5 CFU/mL Proteus vulgaris MTCC 1771 after 24 hrs by agar streak dilution method; type: functional; conditions: MTCC 1771, 24 h; summary of the method: as §2
[24] = test system: Salmonella typhi; assay: Antibacterial activity against 10^5 CFU/mL Salmonella typhi MTCC 733 after 24 hrs by agar streak dilution method; type: functional, Salmonella enterica subsp. enterica serovar Typhi; conditions: Salmonella enterica, MTCC 733, 24 h
[25] = test system: Aspergillus fumigatus; assay: Antifungal activity against 10^5 CFU/mL Aspergillus fumigatus MTCC 343 after 48 hrs by disc diffusion technique; type: functional

| SMILES | inhibition zone (IZ) [1] [mm] | inhibition zone (IZ) [2] [mm] | MIC [3] [µg/mL] | MIC [4] [µg/mL] | inhibition zone (IZ) [5] [mm] | inhibition zone (IZ) [6] [mm] | inhibition zone (IZ) [7] [mm] | MIC [8] [µg/mL] | MIC [9] [µg/mL] | GI50 [10] [µM] | LC50 (concentration giving 50% net cell kill relative to time zero) [10] [µM] | TGI [10] [µM] | inhibition zone (IZ) [11] [mm] | MIC [12] [µg/mL] | MIC [13] [µg/mL] | MIC [14] [µg/mL] | MIC [15] [µg/mL] | inhibition zone (IZ) [16] [mm] | MIC [17] [µg/mL] | MIC [18] [µg/mL] | other results |
| --- | --- | --- | --- | --- | --- | --- | --- | --- | --- | --- | --- | --- | --- | --- | --- | --- | --- | --- | --- | --- | --- |
| CC(C)N1CCN(c2nc(Nc3ccc(C#N)c(C(F)(F)F)c3)nc(Oc3ccnc4ccccc34)n2)CC1 | 21 | 17 | 50 (≈ 93.5 µM) | 50 (≈ 93.5 µM) | 22 | 21 | 22 | 50 (≈ 93.5 µM) | 25 (≈ 46.8 µM) | > 100 | > 100 | > 100 | 21 | 100 (≈ 187 µM) | 100 (≈ 187 µM) | 100 (≈ 187 µM) | 100 (≈ 187 µM) | 18 | 100 (≈ 187 µM) | 50 (≈ 93.5 µM) | inhibition zone (IZ) [19]: 22 mm; inhibition zone (IZ) [20]: 23 mm; inhibition zone (IZ) [21]: <10 mm; inhibition zone (IZ) [22]: 21 mm; MIC [23]: 100 µg/mL (≈ 187 µM); MIC [24]: 100 µg/mL (≈ 187 µM); inhibition zone (IZ) [25]: 17 mm |
| N#Cc1ccc(Nc2nc(Oc3ccnc4ccccc34)nc(N3CCN(c4ccccn4)CC3)n2)cc1C(F)(F)F | 16 | <10 | 100 (≈ 176 µM) | 100 (≈ 176 µM) | 16 | 17 | 19 | 100 (≈ 176 µM) | 100 (≈ 176 µM) | 85.9 | > 100 | > 100 | 16 | 100 (≈ 176 µM) | 100 (≈ 176 µM) | 100 (≈ 176 µM) | 100 (≈ 176 µM) | 13 | 100 (≈ 176 µM) | 100 (≈ 176 µM) | inhibition zone (IZ) [19]: 19 mm; inhibition zone (IZ) [20]: 21 mm; inhibition zone (IZ) [21]: <10 mm; inhibition zone (IZ) [22]: 15 mm; MIC [23]: 100 µg/mL (≈ 176 µM); MIC [24]: 100 µg/mL (≈ 176 µM); inhibition zone (IZ) [25]: 12 mm |
| N#Cc1ccc(Nc2nc(Oc3ccnc4ccccc34)nc(N3CCN(c4ncccn4)CC3)n2)cc1C(F)(F)F | 17 | 11 | 100 (≈ 175 µM) | 100 (≈ 175 µM) | 16 | 17 | 18 | 50 (≈ 87.6 µM) | 100 (≈ 175 µM) | 85.2 | > 100 | > 100 | 18 | 100 (≈ 175 µM) | 100 (≈ 175 µM) | 100 (≈ 175 µM) | 100 (≈ 175 µM) | 13 | 100 (≈ 175 µM) | 100 (≈ 175 µM) | inhibition zone (IZ) [19]: 21 mm; inhibition zone (IZ) [20]: 21 mm; inhibition zone (IZ) [21]: 11 mm; inhibition zone (IZ) [22]: 16 mm; MIC [23]: 100 µg/mL (≈ 175 µM); MIC [24]: 100 µg/mL (≈ 175 µM); inhibition zone (IZ) [25]: 13 mm |
| N#Cc1ccc(Nc2nc(Oc3ccnc4ccccc34)nc(N3CCN(Cc4ccccc4)CC3)n2)cc1C(F)(F)F | 11 | 12 | 100 (≈ 172 µM) | 100 (≈ 172 µM) | 15 | <10 | 14 | 100 (≈ 172 µM) | 100 (≈ 172 µM) | > 100 | > 100 | > 100 | 16 | 100 (≈ 172 µM) | 100 (≈ 172 µM) | 100 (≈ 172 µM) | 100 (≈ 172 µM) | <10 | 100 (≈ 172 µM) | 100 (≈ 172 µM) | inhibition zone (IZ) [19]: 22 mm; inhibition zone (IZ) [20]: 22 mm; inhibition zone (IZ) [21]: <10 mm; inhibition zone (IZ) [22]: 14 mm; MIC [23]: 100 µg/mL (≈ 172 µM); MIC [24]: 100 µg/mL (≈ 172 µM); inhibition zone (IZ) [25]: <10 mm |
| N#Cc1ccc(Nc2nc(Oc3ccnc4ccccc34)nc(N3CCC(Cc4ccccc4)CC3)n2)cc1C(F)(F)F | 14 | 14 | 100 (≈ 172 µM) | 100 (≈ 172 µM) | 19 | 16 | 14 | 50 (≈ 86 µM) | 100 (≈ 172 µM) | > 100 | > 100 | > 100 | 17 | 100 (≈ 172 µM) | 100 (≈ 172 µM) | 100 (≈ 172 µM) | 100 (≈ 172 µM) | 15 | 100 (≈ 172 µM) | 100 (≈ 172 µM) | inhibition zone (IZ) [19]: 22 mm; inhibition zone (IZ) [20]: 24 mm; inhibition zone (IZ) [21]: <10 mm; inhibition zone (IZ) [22]: 16 mm; MIC [23]: 100 µg/mL (≈ 172 µM); MIC [24]: 100 µg/mL (≈ 172 µM); inhibition zone (IZ) [25]: <10 mm |
